A selection: hits, their analogues and other compounds. The true share with any hit is near 4.1%.
Cl transport mod: modulates chloride dependent transport by human KCC2; Q9H2X9; KCC2 cells, thallium flux FluoZin-2 fluorescence; B-score of Tl+ flux slope (higher = more flux/activation; lower = inhibition) at 10 µM; hit rate 2.2% among 190,000; AID 1456;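 active = thallium flux slope and its plate-corrected score both differing from the plate sample mean at a set confidence after two filtering rounds, in either direction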;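 note: slope of fluorescence scaled to starting intensity during 10 to 20 s after thallium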
KCNK9 block: human KCNK9 channel inhibition; hit rate 1.2% among 310,000; Q9NPC2; HEK293 KCNK9, FluxOR thallium flux fluorescence; active compounds read low; B-score at 10 µM;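 active = ratio B-score over 3 SD below the library mean, with starting fluorescence within 5 SD of its mean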;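 note: negative B-score means less thallium flux so channel inhibition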
KCNK3 block: human KCNK3 channel inhibition, primary screen; hit rate 0.84% among 340,000; AID 602410; CHO-KCNK3 thallium flux, FluxOR fluorescence; active compounds read low; O14649; B-score at 10 µM;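 active = B-score under library mean minus 4 SD, starting fluorescence ratio at most library mean plus 5 SD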;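 note: more negative B-score means stronger inhibition of thallium flux through KCNK3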
KCNQ1 inh: human KCNQ1 channel inhibition; P51787; CHO-K1 KCNQ1, FluxOR thallium flux fluorescence; active compounds read high; B-score at 10 µM; hit rate 1.3% among 310,000; AID 2642;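 active = compounds whose thallium flux B-score, printed positive for inhibition, exceeds three library SD while starting fluorescence stays within three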;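 note: channel opened by potassium depolarization with thallium stimulus after 20 min compound exposure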
Target sequence (P51787 whole entry, looked up): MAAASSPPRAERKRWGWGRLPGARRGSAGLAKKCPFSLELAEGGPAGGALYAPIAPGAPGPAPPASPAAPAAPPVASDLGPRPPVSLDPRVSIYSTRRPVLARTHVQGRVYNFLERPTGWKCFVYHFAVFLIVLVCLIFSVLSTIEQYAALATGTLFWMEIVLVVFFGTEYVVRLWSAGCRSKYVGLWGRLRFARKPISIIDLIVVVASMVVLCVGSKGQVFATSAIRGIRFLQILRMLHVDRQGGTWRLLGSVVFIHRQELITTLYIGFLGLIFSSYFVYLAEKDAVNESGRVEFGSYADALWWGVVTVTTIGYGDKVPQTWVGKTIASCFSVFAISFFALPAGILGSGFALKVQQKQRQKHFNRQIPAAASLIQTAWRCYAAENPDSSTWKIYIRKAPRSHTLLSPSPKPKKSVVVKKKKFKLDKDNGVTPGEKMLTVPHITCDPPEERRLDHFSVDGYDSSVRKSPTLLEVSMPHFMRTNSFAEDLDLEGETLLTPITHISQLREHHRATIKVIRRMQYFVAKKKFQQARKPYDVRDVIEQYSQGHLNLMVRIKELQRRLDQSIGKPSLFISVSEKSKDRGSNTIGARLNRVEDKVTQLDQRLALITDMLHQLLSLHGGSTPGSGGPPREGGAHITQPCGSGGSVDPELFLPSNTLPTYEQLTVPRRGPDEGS
hERG rescue: hERG (human) protection from proarrhythmic block | Q12809 | CHO-hERG, FluxOR thallium flux, dofetilide IC70 present | activation (rescue from dofetilide block), less the hit threshold, % at 10 µM | hit rate 0.51% among 310,000 | AID 1511;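 active = activation above the mean of controls blocked by dofetilide plus 5 SD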;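 note: thallium influx through hERG after potassium depolarization seen as dye fluorescence rise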
KCNQ1 act: potentiators or activators of human KCNQ1 potassium channel; P51787; CHO-K1 KCNQ1, thallium flux FluxOR fluorescence; active compounds read high; B-score at 10 µM; hit rate 0.35% among 310,000;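 active = fluorescence ratio B-score, a plate-corrected score, at least three library SD, with initial intensity B-score within 5 SD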
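Material: CHO-K1 cells stably expressing KCNQ1. Medium: assay buffer for compound exposure, DMSO matched across wells. Reagent: K+/Tl+ depolarizing stimulus. Compound dosing: single-concentration screen. Times: 37 °C overnight plating, 90-min dark dye load, 20-min compound pretreatment. Technique: FluxOR Tl+ flux fluorescence.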
Starred values were filed as active, the others as inactive; i = inactive; . = not tested or not shown.

SMILES | Cl transport mod | KCNK9 block | KCNK3 block | KCNQ1 inh | hERG rescue | KCNQ1 act
CC1CCN(c2ccc(C(=O)Nc3ccc4c(c3)OCO4)cc2[N+](=O)[O-])CC1 | -0.032 | i | i | i | -8 | i
CNC(=O)c1cccnc1Nc1cccc(C(F)(F)F)c1 | -0.71 | i | i | i | -5 | i
Cc1ccsc1/C=N/NC(=O)c1sccc1C | 5.7* | i | i | i | -6 | i
C[C@H](CO)N1C[C@H](C)[C@@H](CN(C)S(=O)(=O)c2cccs2)Oc2c(NS(=O)(=O)c3cn(C)cn3)cccc2C1=O | . | . | i | . | . | .
CN(Cc1ccccc1N1CCCC1)C(=O)c1cc2cc(Cl)ccc2o1 | . | . | -9.5* | . | . | .
COc1ccc(NC(=O)CN2C(=O)S/C(=C/c3cccn3-c3ccc(C(=O)O)cc3)C2=O)cc1 | . | i | i | i | 16* | i
Cn1nc(-c2ccc(OCC(=O)Nc3ccccc3)cc2)c2ccccc2c1=O | -0.079 | i | i | i | -13 | i
O=C(CSc1nnc(NC(=O)c2c(F)cccc2Cl)s1)Nc1ccccc1F | . | i | i | i | -9 | i
Cc1ccccc1NC(=O)CCC(=O)N/N=C/c1cc([N+](=O)[O-])ccc1O | -2.2 | i | i | i | -10 | i
COc1cccc(-c2cc(C(=O)Nc3ccc(N(C)C(C)=O)cc3)c3cc(Br)ccc3n2)c1 | . | i | i | 10* | -4 | i
Cc1nnc(SCC(=O)NC2CC2)s1 | . | i | i | i | -13 | i
CCc1ccc(NC(=O)C2=CC(c3ccc(OC)cc3)=NS(=O)(=O)N2C)cc1 | . | -7.6* | i | i | -11 | i
COc1ccc(C(=O)NC(=S)N(C)C2CCCCC2)cc1Br | . | i | i | i | 6.2* | i
O=C(Cn1cnc2c(OCc3ccccc3)ncnc21)NCCCc1ccccc1 | . | . | i | . | . | .
COc1ccc(C2C(C)C(=O)C(C)C(c3ccc(OC)cc3)N2N=O)cc1 (centres undefined) | . | . | i | . | . | .
CCCCCCCCCn1c2c(c(=N)c3c1CCC3)CCCC2 | -0.018 | i | -12* | 10* | -31 | i
Cc1ccc(-n2c(C)cc(C3=NNC(=NC4CC4)SC3)c2C)cc1C | 1.7 | i | i | 7* | -24 | i
CC(C)N=C(NS(=O)(=O)c1ccccc1)C(Cl)(Cl)Cl | -0.13 | i | i | i | -5 | i
CCN(CC)CCN1C(=O)c2ccccc2NC1c1ccccc1F (centres undefined) | 0.26 | i | i | i | 5.1* | i
CNC(=O)c1c(NC(=O)c2nc3ccccc3s2)sc2c1CCC2 | . | -7.8* | i | 8* | -19 | i
CCOC(=O)c1sc2nccc(N(C)C)c2c1N=CNOCc1c(F)cccc1Cl | -0.99 | i | i | 8* | -6 | i
Cc1ccccc1OCC1CNC(=O)O1 (centres undefined) | . | i | i | i | -8 | i
CCc1cc2ccc(C)cc2nc1SCC(=O)NNC(=O)c1ccco1 | 3* | i | i | i | -3 | i
O=C(Nc1ccc(-c2csc(Nc3cccc(C(F)(F)F)c3)n2)cc1)c1ccccc1 | -1 | i | i | i | -4 | i
CC(C)(O)C(=O)NNC(=S)Nc1cccc(C(F)(F)F)c1 | -0.012 | i | i | 7* | -2 | i
SMILES | Cl transport mod | KCNK9 block | KCNK3 block | KCNQ1 inh | hERG rescue | KCNQ1 act
COc1ccc(OC)c(NC(=O)C2COc3ccccc3O2)c1 (centres undefined) | -0.095 | i | i | i | -2 | i
CCOc1ccccc1CNC(=O)C1CCN(c2nnc(C)c3c(C)n(-c4ccc(C)cc4)nc23)CC1 | . | i | i | i | -11 | i
CCOC(=O)Cc1csc(Nc2c(C)n(C)n(-c3ccccc3)c2=O)n1 | 1 | i | i | i | -4 | i
CN1/C(=C\C=[N+](C)c2ccccc2)C(C)(C)c2ccccc21 | . | i | i | 8* | -18 | i
COc1ccc(C(C(=O)NC2CCCC2)N(C(=O)c2csnn2)C2CCCC2)cc1 (centres undefined) | . | i | i | i | -3 | i
CCCCCCCNC(=O)c1ccc(N2CCC3(CC2)OCCO3)c([N+](=O)[O-])c1 | 0.15 | -6.8* | i | i | -1 | i
O=C(Cc1ccccc1)Nc1ccccc1Sc1ccccc1 | -0.61 | i | i | i | -5 | i
COc1ccc(CCN2CC34C=CC(O3)C(C(=O)NCc3ccccc3Cl)C4C2=O)cc1OC (centres undefined) | 1.1 | i | i | i | 4.7* | i
CC(C)(C)OC(=O)NCCCCCNC(=O)c1[nH]cnc1C(=O)N[C@@H](Cc1ccccc1)C(=O)OCc1ccccc1 | -1.2 | i | i | 9* | -11 | i
Cc1ccc([N+](=O)[O-])cc1NC(=O)c1ccc(C(C)(C)C)cc1 | 0.69 | i | i | 9* | -9 | i
CC(C)(c1ccccc1)c1ccc(OCC(O)CNC2CCN(Cc3ccccc3)CC2)cc1 (centres undefined) | 1 | -7.5* | i | 8* | -30 | i
Cc1cccc(Nc2ccc(S(=O)(=O)N3CCOCC3)cc2[N+](=O)[O-])c1 | . | . | i | . | . | .
Cc1ccc(/C(O)=C/C(=O)C(=O)NNC(=O)C(O)(c2ccccc2)c2ccccc2)cc1 | 1.4 | i | i | i | 1 | 13*
CCn1c2ccccc2c2cc(NC(=O)c3coc(=O)c(Br)c3)ccc21 | -2 | -8.8* | . | i | -19 | i
Fc1cccc(-c2cc3nc4c(c(N5CCN(c6cnccn6)CC5)n3n2)CCCC4)c1 | 0.66 | . | . | . | . | .
CCOC(=O)c1sc(NN=C(C(=O)OC)C(=O)OC)c(C(=O)OCC)c1C | 2.6 | i | i | i | 9.0* | 8*
CC(=O)c1ccc(-c2ccc(C(=O)N3CCC(C(N)=O)CC3)o2)cc1 | . | i | i | i | -7 | i
Cc1cc(C)c2[nH]c(=S)cc(C)c2c1 | 31* | i | i | i | -7 | i
Cc1nc(Cl)c(C#N)cc1-c1ccccc1 | -0.53 | i | i | i | -4 | i
O=C(OCc1ccccc1C(F)(F)F)c1ccc(Br)c(S(=O)(=O)N2CCOCC2)c1 | . | . | i | . | . | .
COc1ccc(CCNc2oc(COc3ccc(Br)cc3)nc2C#N)cc1OC | . | -8.1* | -12* | i | -20 | i
COc1ccc(/C=N/NC(=O)c2cc(-c3ccccc3)nc3ccccc23)cc1O | . | i | i | i | -14 | i
CCOc1ccc(/C=C2\C(=O)c3ccccc3OC2c2ccccc2)cc1 (centres undefined) | 0.84 | i | i | i | -16 | i

Bioassay records as filed in PubChem BioAssay.
